Measured values: ChEMBL document CHEMBL3112550, “Specific features of HIV-1 integrase inhibition by bisphosphonate derivatives” (Eur J Med Chem, 2014)
Active and inactive are the calls of the source. The calls are words filed in the database; no cut-off is given here.

Key:
[1] = molecular target: T1, Human immunodeficiency virus type 1 integrase (Human immunodeficiency virus 1, UniProt Q7ZJM1); assay: Inhibition of HIV-1 GST-tagged integrase-His6-tagged LEDGF complex expressed in Escherichia coli BL21(DE3) using [32P]-labeled U5B/U5A DNA as substrate assessed as inhibition of 3'-processing reaction after 2 hrs by PAGE analysis in presence of Mg2+
T1 sequence (Q7ZJM1 whole entry): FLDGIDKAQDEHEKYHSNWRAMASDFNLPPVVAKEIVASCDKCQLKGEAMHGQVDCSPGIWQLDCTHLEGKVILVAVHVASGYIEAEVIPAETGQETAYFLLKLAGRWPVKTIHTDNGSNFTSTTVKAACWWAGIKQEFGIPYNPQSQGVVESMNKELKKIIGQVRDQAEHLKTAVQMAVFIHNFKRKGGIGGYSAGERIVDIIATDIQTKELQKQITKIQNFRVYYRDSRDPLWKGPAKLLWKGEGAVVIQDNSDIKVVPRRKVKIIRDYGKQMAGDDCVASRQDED
Outline: (§1)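 IN/LEDGF complex (IN combined with 50 nM LEDGF) processing 32P-labeled U5B/U5A (3 nM) in buffer A (20 mM HEPES pH 7.2, 7.5 mM MgCl2 or MnCl2, 1 mM DTT) with increasing inhibitor, 37°C, 2 h; products separated by denaturing 20% PAGE and quantified by phosphorimaging.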

[2] = molecular target: T1, Human immunodeficiency virus type 1 integrase; assay: Inhibition of HIV-1 integrase expressed in Escherichia coli using [32P]-labeled U5B-2/U5A DNA as substrate assessed as inhibition of strand transfer reaction after 2 hrs by PAGE analysis in presence of Mn2+
Outline: (§2)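 Strand transfer: 32P-labeled U5B-2/U5A duplex (10 nM) with IN (100 nM) in buffer A (20 mM HEPES pH 7.2, 7.5 mM MgCl2 or MnCl2, 1 mM DTT), increasing inhibitor, 37°C, 2 h. EDTA-containing stop solution, phenol–chloroform extraction, ethanol precipitation, denaturing 20% PAGE, phosphorimager quantification of reaction efficiency.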

[3] = molecular target: T1, Human immunodeficiency virus type 1 integrase; assay: Inhibition of HIV-1 integrase expressed in Escherichia coli using [32P]-labeled U5B-2/U5A DNA as substrate assessed as inhibition of strand transfer reaction after 2 hrs by PAGE analysis in presence of Mg2+; outline: as §2
[4] = molecular target: T1, Human immunodeficiency virus type 1 integrase; assay: (§3) Inhibition of HIV-1 integrase expressed in Escherichia coli using [32P]-labeled U5B/U5A DNA as substrate assessed as inhibition of 3'-processing reaction after 2 hrs by PAGE analysis in presence of Mg2+
Outline: (§4)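 3'-Processing: 32P-labeled U5B/U5A (3 nM) with IN (100 nM) in buffer A (20 mM HEPES pH 7.2, 7.5 mM MgCl2 or MnCl2, 1 mM DTT), increasing inhibitor, 37°C, 2 h; stopped with EDTA solution, phenol–chloroform extracted, ethanol precipitated, resolved on denaturing 20% PAGE, phosphorimager-quantified.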

[5] = molecular target: T1, Human immunodeficiency virus type 1 integrase; assay: Displacement of [32P]-labeled U5B/U5A DNA from HIV-1 integrase expressed in Escherichia coli in presence of Mg2+
Outline: (§5)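 DRaCALA binding: 32P-labeled U5B/U5A (3 nM) with IN in buffer A (20 mM HEPES pH 7.2, 7.5 mM MgCl2 or MnCl2, 1 mM DTT), compound 0–500 μM, 25°C for 20 min; mixture spotted on nitrocellulose membrane, bound DNA quantified by phosphorimaging.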

[6] = molecular target: T1, Human immunodeficiency virus type 1 integrase; assay: Displacement of [32P]-labeled U5B/U5A DNA from HIV-1 integrase expressed in Escherichia coli in presence of Mn2+; outline: as §5
[7] = molecular target: T1, Human immunodeficiency virus type 1 integrase; assay: Inhibition of HIV-1 integrase expressed in Escherichia coli using [32P]-labeled U5B/U5A DNA as substrate assessed as inhibition of 3'-processing reaction after 2 hrs by PAGE analysis in presence of Mn2+; outline: as §4
[8] = molecular target: Human immunodeficiency virus type 1 integrase (Human immunodeficiency virus 1, UniProt Q7ZJM1, E92Q); assay: Inhibition of HIV-1 integrase E92Q mutant expressed in Escherichia coli using [32P]-labeled U5B/U5A DNA as substrate assessed as inhibition of 3'-processing reaction after 2 hrs by PAGE analysis in presence of Mg2+
Chain of Human immunodeficiency virus type 1 integrase (Human immunodeficiency virus 1, UniProt Q7ZJM1, E92Q) (Q7ZJM1 entry or part of it E92Q): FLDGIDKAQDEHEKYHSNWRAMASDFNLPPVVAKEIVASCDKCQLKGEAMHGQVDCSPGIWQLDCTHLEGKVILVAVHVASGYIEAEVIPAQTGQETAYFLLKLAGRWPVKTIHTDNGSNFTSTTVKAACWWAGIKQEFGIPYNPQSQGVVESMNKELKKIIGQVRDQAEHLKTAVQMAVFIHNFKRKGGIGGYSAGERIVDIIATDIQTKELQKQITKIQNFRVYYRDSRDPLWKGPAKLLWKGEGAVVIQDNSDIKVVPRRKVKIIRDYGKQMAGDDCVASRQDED
Outline: (§6)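 3'-processing: 32P-labelled U5B/U5A duplex mimicking the HIV-1 U5 LTR end (3 nM) incubated with integrase (100 nM) in 20 mM HEPES pH 7.2, 7.5 mM MgCl2, 1 mM DTT, with increasing inhibitor concentrations, 37°C, 2 h. Stopped with EDTA, phenol-chloroform extracted, ethanol precipitated. Products resolved on denaturing 20% PAGE, phosphorimaged, reaction efficiency quantified.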

[9] = molecular target: Human immunodeficiency virus type 1 integrase (Human immunodeficiency virus 1, UniProt Q7ZJM1, N155H); assay: Inhibition of HIV-1 integrase N155H mutant expressed in Escherichia coli using [32P]-labeled U5B/U5A DNA as substrate assessed as inhibition of 3'-processing reaction after 2 hrs by PAGE analysis in presence of Mg2+; outline: as §6
Chain of Human immunodeficiency virus type 1 integrase (Human immunodeficiency virus 1, UniProt Q7ZJM1, N155H) (Q7ZJM1 entry or part of it N155H): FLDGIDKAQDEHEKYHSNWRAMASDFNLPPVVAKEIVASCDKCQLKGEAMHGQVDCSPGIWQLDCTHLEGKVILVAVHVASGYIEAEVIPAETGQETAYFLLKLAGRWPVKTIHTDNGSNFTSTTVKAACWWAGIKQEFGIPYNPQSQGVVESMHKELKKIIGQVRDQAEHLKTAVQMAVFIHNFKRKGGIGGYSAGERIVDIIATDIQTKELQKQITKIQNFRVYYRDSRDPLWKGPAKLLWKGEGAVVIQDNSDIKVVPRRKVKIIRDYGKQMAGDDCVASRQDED

[10] = molecular target: Human immunodeficiency virus type 1 integrase (Human immunodeficiency virus 1, UniProt Q7ZJM1, G140S); assay: Inhibition of HIV-1 integrase G140S mutant expressed in Escherichia coli using [32P]-labeled U5B/U5A DNA as substrate assessed as inhibition of 3'-processing reaction after 2 hrs by PAGE analysis in presence of Mg2+; outline: as §6
Chain of Human immunodeficiency virus type 1 integrase (Human immunodeficiency virus 1, UniProt Q7ZJM1, G140S) (Q7ZJM1 entry or part of it G140S): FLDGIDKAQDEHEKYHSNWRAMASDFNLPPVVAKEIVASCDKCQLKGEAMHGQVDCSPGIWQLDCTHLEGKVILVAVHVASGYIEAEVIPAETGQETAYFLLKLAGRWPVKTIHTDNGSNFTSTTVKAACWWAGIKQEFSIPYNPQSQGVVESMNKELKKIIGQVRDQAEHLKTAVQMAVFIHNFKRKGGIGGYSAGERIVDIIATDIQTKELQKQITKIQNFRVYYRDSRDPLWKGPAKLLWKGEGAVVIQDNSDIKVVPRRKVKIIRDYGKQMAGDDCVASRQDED

[11] = molecular target: Human immunodeficiency virus type 1 integrase (Human immunodeficiency virus 1, UniProt Q7ZJM1, E138K); assay: Inhibition of HIV-1 integrase E138K mutant expressed in Escherichia coli using [32P]-labeled U5B/U5A DNA as substrate assessed as inhibition of 3'-processing reaction after 2 hrs by PAGE analysis in presence of Mg2+; outline: as §6
Chain of Human immunodeficiency virus type 1 integrase (Human immunodeficiency virus 1, UniProt Q7ZJM1, E138K) (Q7ZJM1 entry or part of it E138K): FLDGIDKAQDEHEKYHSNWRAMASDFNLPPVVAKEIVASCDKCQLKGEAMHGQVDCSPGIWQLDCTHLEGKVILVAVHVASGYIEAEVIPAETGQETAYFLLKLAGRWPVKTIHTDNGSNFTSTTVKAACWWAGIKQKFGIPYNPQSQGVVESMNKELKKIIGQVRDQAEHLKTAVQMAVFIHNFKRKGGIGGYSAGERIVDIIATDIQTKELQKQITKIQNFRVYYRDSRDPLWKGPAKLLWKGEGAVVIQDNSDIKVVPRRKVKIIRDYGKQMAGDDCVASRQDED

[12] = molecular target: T1, Human immunodeficiency virus type 1 integrase; assay: Non-competitive inhibition of HIV-1 integrase expressed in Escherichia coli using [32P]-labeled U5B/U5A DNA as substrate after 1 hr by double-reciprocal plot analysis in presence of Mn2+
Outline: (§7)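 Kinetics: IN (100 nM) incubated with 32P-labeled U5B/U5A (2.5–12.5 nM) plus inhibitor (0–39 μM or 0–15 μM, depending on compound) in buffer A (20 mM HEPES pH 7.2, 7.5 mM MgCl2 or MnCl2, 1 mM DTT), 1 h, 37°C. Initial 3'-processing rate vs substrate concentration at varied inhibitor levels plotted double-reciprocally; Km and KI calculated from the fitted inhibition model.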

[13] = molecular target: T1, Human immunodeficiency virus type 1 integrase; assay: Competitive inhibition of HIV-1 integrase expressed in Escherichia coli using [32P]-labeled U5B/U5A DNA as substrate after 1 hr by double-reciprocal plot analysis in presence of Mg2+; outline: as §7
[14] = molecular target: T1, Human immunodeficiency virus type 1 integrase; assay: Inhibition of HIV-1 GST-tagged integrase-His6-tagged LEDGF complex expressed in Escherichia coli BL21(DE3) using [32P]-labeled U5B/U5A DNA as substrate assessed as inhibition of 3'-processing reaction after 2 hrs by PAGE analysis in presence of Mn2+; outline: as §1
[15] = molecular target: Human immunodeficiency virus type 1 integrase (Human immunodeficiency virus 1) (UniProt Q7ZJM1); assay: as §3; outline: as §4
Chain of Human immunodeficiency virus type 1 integrase (Human immunodeficiency virus 1) (Q7ZJM1 as listed by the source): as the sequence (Q7ZJM1 whole entry) above

[16] = molecular target: Human immunodeficiency virus type 1 integrase (Human immunodeficiency virus 1) (UniProt Q7ZJM1); assay: Inhibition of HIV-1 integrase expressed in Escherichia coli using [32P]-labeled U5B/U5A DNA as substrate assessed as inhibition of 3'-processing reaction up to 250 uM after 2 hrs by PAGE analysis in presence of Mg2+; outline: as §4
[17] = molecular target: Human immunodeficiency virus type 1 integrase (Human immunodeficiency virus 1) (UniProt Q7ZJM1); assay: Inhibition of HIV-1 integrase expressed in Escherichia coli using [32P]-labeled U5B/U5A DNA as substrate assessed as inhibition of 3'-processing reaction up to 500 uM after 2 hrs by PAGE analysis in presence of Mg2+; outline: as §6
[18] = molecular target: T1, Human immunodeficiency virus type 1 integrase; assay: Non-competitive inhibition of HIV-1 integrase expressed in Escherichia coli using [32P]-labeled U5B/U5A DNA as substrate after 1 hr by double-reciprocal plot analysis in presence of Mg2+; outline: as §7
[19] = molecular target: Human immunodeficiency virus type 1 integrase (Human immunodeficiency virus 1) (UniProt Q7ZJM1); assay: Ratio of IC50 for HIV-1 integrase-mediated 3'-processing reaction in presence of Mg2+ to IC50 for HIV-1 integrase-mediated strand transfer reaction in presence of Mg2+

For `O=P(O)(O)C(O)(Cc1ccc(Cl)c(Cl)c1)P(=O)(O)O`, the IC50 [1] was > 250 µM, the IC50 [2] was 4 µM and the IC50 [3] was 45 µM. For the same compound, the IC50 [4] was 35 µM, the IC50 [5] was 150 µM and the IC50 [6] was > 500 µM. For the same compound, the IC50 [7] was 5 µM, the IC50 [8] was 35 µM and the IC50 [9] was 35 µM. The IC50 [10] was 35 µM, the IC50 [11] was 35 µM and the Ki [12] was 4.4 µM. It also gave a Ki [13] of 38 µM and an IC50 [14] of 4.5 µM.

In the case of `O=P(O)(O)C(CNc1ccccc1)P(=O)(O)O`, the inhibition [15] is reported as “inactive”.

In the case of `O=P(O)(O)C(O)(C[n+]1ccc(-c2ccccc2)cc1)P(=O)(O)O`, the inhibition [16] is reported as “inactive”.

For `O=P(O)(O)C(Cc1ccc(Cl)c(Cl)c1)P(=O)(O)O`, the IC50 [1] was > 250 µM, the IC50 [2] was 5 µM and the IC50 [3] was 30 µM. The IC50 [4] was 30 µM, the IC50 [5] was 130 µM and the IC50 [6] was > 500 µM. For the same compound, the IC50 [7] was 5 µM and the IC50 [14] was 6 µM.

`CCc1cccc[n+]1CC(O)(P(=O)(O)O)P(=O)(O)O` was tested, and the inhibition [16] was “inactive”.

In the case of `NC(C[n+]1ccccc1)(P(=O)(O)O)P(=O)(O)O`, the inhibition [16] is reported as “inactive”.

For `O=C(O)Cc1ccc(Cl)c(Cl)c1`, the inhibition [17] was “inactive”.

`O=P(O)(O)C(O)(Cc1ccc(Cl)cc1)P(=O)(O)O` was tested, and the IC50 [1] was > 250 µM, the IC50 [2] was 6 µM and the IC50 [3] was 42 µM. For the same compound, the IC50 [4] was 20 µM, the IC50 [5] was 70 µM and the IC50 [6] was > 500 µM. For the same compound, the IC50 [7] was 5 µM and the IC50 [14] was 8 µM.

`O=P(O)(O)C(CNCCc1ccccc1)P(=O)(O)O` was tested, and the inhibition [15] was “inactive”.

For `O=P(O)(O)C(O)(CCc1ccccc1)P(=O)(O)O`, the inhibition [16] was “inactive”.

`O=P(O)(O)C(O)(Cc1ccccc1)P(=O)(O)O` was tested, and the inhibition [16] was “inactive”.

With `NC(Cc1ccc(Cl)c(Cl)c1)(P(=O)(O)O)P(=O)(O)O` the IC50 [1] was 7 µM, the IC50 [2] was 2 µM and the IC50 [3] was 3 µM. For the same compound, the IC50 [4] was 7 µM, the IC50 [5] was > 256 µM and the IC50 [6] was > 500 µM. For the same compound, the IC50 [7] was 2 µM, the IC50 [8] was 7 µM and the IC50 [9] was 7 µM. For the same compound, the IC50 [10] was 7 µM, the IC50 [11] was 7 µM and the Ki [12] was 1 µM. The Ki [18] was 2 µM, the Ratio IC50 [19] was 2 and the IC50 [14] was 2 µM.

For `O=P(O)(O)C(O)(CCCCc1ccccc1)P(=O)(O)O`, the inhibition [16] was “inactive”.

For `O=P(O)(O)C(O)(C[n+]1ccccc1)P(=O)(O)O`, the inhibition [16] was “inactive”.

`O=P(O)(O)C(CNc1ccc(I)cc1)P(=O)(O)O` was tested, and the inhibition [15] was “inactive”.

`O=P(O)(O)Cc1ccc(Cl)c(Cl)c1` was tested, and the inhibition [17] was “inactive”.

With `O=P(O)(O)C(O)(C[n+]1cccc(O)c1)P(=O)(O)O` the inhibition [16] was “inactive”.

`O=P(O)(O)C(Cc1ccc(Cl)c(Cl)c1)(Cc1ccc(Cl)c(Cl)c1)P(=O)(O)O` gave an IC50 [2] of 0.8 µM, an IC50 [3] of 16 µM and an IC50 [4] of 20 µM. For the same compound, the IC50 [5] was 100 µM, the IC50 [6] was > 500 µM and the IC50 [7] was 0.8 µM.

With `NC(Cc1ccccc1)(P(=O)(O)O)P(=O)(O)O` the inhibition [16] was “inactive”.
